Experimental data from ChEMBL document CHEMBL4513216, “Probing the Open Global Health Chemical Diversity Library for Multistage-Active Starting Points for Next-Generation Antimalarials” (ACS Infect Dis, 2020).

Assay: Toxicity liver stage against HepG2, at 10uM
Type: cell-based
Parameters: test concentration 10 uM, cell line HepG2-A16-CD81EGFP
Conditions: human, HepG2-A16-CD81EGFP cells; read-out: INHIBITION
Outline: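 Uninfected HepG2-A16-CD81EGFP cells, 3 × 10^3 per well, 1536-well, plated on prespotted compound at 10 μM final, parasite-free screening media added to match infected plates; puromycin 10 μM positive, DMSO 0.5% negative; run in parallel with 48 h PbLuc assay at 37 °C, 5% CO2; viability by CellTiter-Glo luminescence, normalized to controls.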

Row | SMILES | cytotoxicity at 10 µM [%]
1 | Cc1nn(CCC#N)c(C)c1[C@@H]1C=C[C@@H](NCc2cccc(Cl)c2)C1 | -1.45
2 | CC(C)c1noc(-c2cccc(OCC(N)=O)c2)n1 | -7.39
3 | Cc1ccc(NC(=O)NCC2(O)CCCC2)cc1C | -6.8
4 | Cc1ccccc1CNC(=O)N1CC[C@@H]2CN(C)S(=O)(=O)[C@@H]2CC1 | -0.39
5 | CNC(=O)N1CCc2cc(C(=O)NCC3CC3)c(NC(C)C)nc2CC1 | 2.02
6 | NC(=O)CCn1ccc(NCc2cc(F)ccc2Br)n1 | -1.91
7 | Cc1ccc(-c2csc(-c3cccc(C(=O)O)c3)n2)cc1 | 3.21
8 | CC1CCN(C(=O)c2occc2COc2cccc(C#N)c2)CC1 | 0.106
9 | Cc1nc(COc2ccc(OCC(N)=O)cc2)oc1C | 4.68
10 | O=C(Cn1cc(Cl)cn1)Nc1ccc2c(c1)OCCCO2 | 4.98
11 | O=C(CNC(=O)c1ccoc1)NCCOc1ccc2c(c1)CCC2 | -7.98
12 | Cc1ccc(C(=O)NCCNC(=O)c2cncnc2C(C)C)cc1F | 9.52
13 | COc1ccc(OC)c(C(O)CN2CCN(C3CCCC3)CC2)c1 (stereo not given) | 6.81
14 | Cn1c(Nc2ccc(F)cc2)c(C#N)c(=O)n(C)c1=O | 1.77
15 | Cc1ccc(NC(=O)NC(C)c2nc[nH]n2)cc1Cl (stereo not given) | -2.06
16 | O=C(CNc1cc2c(cc1Cl)OCCCO2)NCc1ccc(F)cc1 | 0.854
17 | CC(NC(=O)N(C)Cc1cnn(C)c1)c1nncn1C (stereo not given) | -3.03
18 | COc1c(C)cnc(CNC(=O)CCc2nc3ccccc3[nH]2)c1C | -5.27
19 | O=C(c1cccc(-c2ccc(F)cc2)c1)N1CCCC(O)(CO)CC1 (stereo not given) | -4.77
20 | CN1CCCCC1Cc1nc2c(cc1C(N)=O)CCC2 (stereo not given) | -9.55
21 | O=C1NCCCCC1NC(=O)C1(Oc2ccc(Cl)cc2)CCNCC1 (stereo not given) | -6.21
22 | O[C@H]1[C@H](n2cc(-c3ccccn3)nn2)c2ccccc2C12CCNCC2 | -11.5
23 | CN(Cc1ccoc1)c1ccc(-c2nccn2C)nn1 | -5.12

Row | SMILES | cytotoxicity at 10 µM [%]
24 | Cc1ncsc1CN1CC(C)(C2CC2)CC1=O (stereo not given) | 0.832
25 | COCCNC(=O)[C@H]1C[C@@](CC(C)C)(C(=O)O)N(C)[C@H]1c1cccnc1 | -6.16
26 | CCc1nc(N2CCCC(O)(CO)CC2)ncc1C (stereo not given) | 10.8
27 | Cc1ccc(SCCN(C)C(=O)c2cn(CCN)nn2)cc1 | -4.7
28 | CC(=O)N1CCCC(C(=O)NCc2noc(Cc3ccccc3)n2)C1 (stereo not given) | 3.02
29 | COc1cccc(-c2c[nH]c(C)n2)c1F | -3.29
30 | O=C(Cn1nc2ccccc2n1)N1CCCC(O)(CN2CCCC2)C1 (stereo not given) | -10.4
31 | CC(C)=CCCC(C)CN1CCC(n2cc(CO)nn2)CC1 (stereo not given) | -6.37
32 | CCC(=O)c1ccc(OCC(=O)NC(C)c2nnc(C)[nH]2)cc1 (stereo not given) | 5.37
33 | O=C(CSc1ccccc1)N1CCc2c(ncnc2N2CCOCC2)C1 | -7.15
34 | O=C(c1ncccc1O)N1CCc2c(ncnc2N2CCOCC2)C1 | -3.99
35 | CC(C)c1cc(C(=O)N2CCN(c3ccncc3)CC2)n(C)n1 | -3.5
36 | Cc1nccc(-c2ccccc2)c1C(=O)N1CCC2(CN(C)C(=O)O2)C1 (stereo not given) | 4.77
37 | COC[C@@H]1CCCN1C(=O)c1cc(-c2cccc(OC)c2)n[nH]1 | 6.6
38 | CCNC(=O)[C@@H]1C[C@H](N)CN1c1cc(C(F)(F)F)nc(N2CCCC2)n1 | -3.97
39 | CC(C)(C)n1ccc(C(=O)N2CCCC(c3ccc(C(=O)O)cc3)C2)c1 (stereo not given) | 1.31
40 | O=C(Nc1ccc(F)cc1)C1CNCCN1C(=O)CCO (stereo not given) | 1.93
41 | COC1CCN(C(=O)Nc2cc(C(F)(F)F)c[nH]c2=O)CC1 | 4.1
42 | O=C(CCN1CCOC(Cn2cccn2)C1)NC1CCCCC1 (stereo not given) | -6.28
43 | COc1c(CNC2(c3noc(C)n3)CCC2)c(C(C)C)nn1C | 2.08
44 | Cc1nn(C)cc1C(=O)N1C[C@@H]2CC[C@H]1CN(S(=O)(=O)N(C)C)C2 | 19.8
45 | COCCN1C[C@@H]2CC[C@H]1CN(Cc1ccc3ccccc3n1)C2 | -11.3
